Results: ChEMBL document CHEMBL1157310, “Cytotoxic oxylipins from a marine sponge Topsentia sp” (2006)
≈ marks a conversion by molar mass, not a printed value.

Experiments:
Assay type in all cases: functional
Conditions in all cases: read-out: ED50 (the source's name)
[1] = tested on: SK-MEL-2; assay: Cytotoxicity against human SK-MEL-2 cells
Summary of the method: (§1)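 Human tumour cell lines of stated origin: SK-MEL-2 from skin cancer, XF498 from CNS cancer, HCT 15 from colon cancer.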

[2] = tested on: SK-OV-3; assay: Cytotoxicity against human SK-OV-3 cells
[3] = tested on: XF498; assay: Cytotoxicity against human XF498 cells; summary of the method: as §1
[4] = tested on: HCT-15; assay: Cytotoxicity against human HCT15 cells; summary of the method: as §1
[5] = tested on: A549; assay: Cytotoxicity against human A549 cells

`COc1cccc2c1C(=O)c1c(O)c3c(c(O)c1C2=O)C[C@@](O)(C(=O)CO)C[C@@H]3O[C@H]1C[C@H](N)[C@H](O)[C@H](C)O1` [DOXORUBICIN] gave an EC50 [1] of 0.04 µg/mL (≈ 0.0736 µM), an EC50 [2] of 0.13 µg/mL (≈ 0.239 µM) and an EC50 [3] of 0.06 µg/mL (≈ 0.11 µM). For the same molecule, the EC50 [4] was 0.06 µg/mL (≈ 0.11 µM) and the EC50 [5] was 0.04 µg/mL (≈ 0.0736 µM).
